The text below walks through data of ChEMBL document CHEMBL1151746, “Antitumor agents 6. Synthesis, structure-activity relationships, and biological evaluation of spiro[imidazolidine-4,3'-thieno[2,3-g]quinoline]-tetraones and spiro[thieno[2,3-g]quinoline-3,5'-[1,2,4]triazinane]-tetraones with potent antiproliferative activity” (J Med Chem, 2008).

As usually defined, the IC50 is the concentration at which inhibition is half-maximal.

SMILES strings stand for the structures. The source made the active and inactive calls. No cut-off for these calls is given here.

The subject of experiment [1] is MT4. As to the kind of experiment: Antiproliferative activity against human MT4 cells after 96 hrs by MTT assay. It counts as functional, cell-based. Conditions: Homo sapiens, MT4, 96 h. Put shortly:
(§1)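 Exponentially growing cells in RPMI 1640 with 10% FCS were resuspended at 1 × 10⁵ cells/mL in RPMI containing serial dilutions of compound (DMSO solution at 200 µM, diluted in medium). After 96 h at 37 °C, viability was read by MTT. Growth was taken as % of untreated controls, which grew at least three rounds. IC50 came from linear regression, as the mean of three independent determinations.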
For orientation: Formazan colour is commonly taken as a measure of viable cells.

The subject of experiment [2] is HT-29. The experiment can be described thus: Antiproliferative activity against human HT-29 cells after 96 hrs by MTT assay. Type of experiment: functional, cell-based. As to conditions: Homo sapiens, HT-29, 96 h. In a few lines:
(§2)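 Solid-tumor cells in their specific media with 10% FCS were seeded at 5 × 10⁴ cells/mL and left to adhere 16 h. Serially diluted compound was then added (DMSO solution at 200 µM, diluted in medium). MTT viability was read 4 days later. IC50 came from linear regression against untreated controls, which grew at least three rounds, as the mean of three independent determinations.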

Experiment [3] concerns CCRF-CEM. The experiment can be described thus: Antiproliferative activity against human CCRF-CEM cells after 96 hrs by MTT assay. It counts as functional, cell-based. In a few lines: as §1
In experiment [4] the test system is CCRF-SB. The experiment can be described thus: Antiproliferative activity against human CCRF-SB cells after 96 hrs by MTT assay. It counts as functional, cell-based. Put shortly:
as §1

The test system of experiment [5] is MCF7. The experiment can be described thus: Antiproliferative activity against human MCF7 cells after 96 hrs by MTT assay. It counts as functional, cell-based. As to conditions: MCF7, 96 h. Put shortly:
as §2

Experiment [6] concerns HeLa. The experiment can be described thus: Antiproliferative activity against human HeLa cells after 96 hrs by MTT assay. Type of experiment: functional, cell-based. Put shortly:
as §2

The test system of experiment [7] is ACHN. The experiment can be described thus: Antiproliferative activity against human ACHN cells after 96 hrs by MTT assay. Type of experiment: functional, cell-based. In a few lines: as §2
The subject of experiment [8] is SF-268. The experiment can be described thus: Antiproliferative activity against human SF-268 cells after 96 hrs by MTT assay. Type of experiment: functional, cell-based. As to conditions: SF-268, 96 h. In a few lines:
as §2

The test system of experiment [9] is XF498. As to the kind of experiment: Antiproliferative activity against human XF498 cells after 96 hrs by MTT assay. It counts as functional, cell-based. As to conditions: XF498, 96 h. In a few lines: as §2
The test system of experiment [10] is MRC5. The experiment can be described thus: Antiproliferative activity against human MRC5 cells after 96 hrs by MTT assay. As to conditions: MRC5, 96 h. It counts as cell-based. In a few lines:
as §1

In experiment [11] the target is DNA topoisomerase 2-alpha (Homo sapiens) (UniProt P11388). As to the kind of experiment: Inhibition of DNA topoisomerase 2-mediated negatively supercoiled pBR322 relaxation.
The target of experiment [12] is T1, DNA topoisomerase 1 (Homo sapiens) (UniProt P11387).
T1 sequence (whole entry): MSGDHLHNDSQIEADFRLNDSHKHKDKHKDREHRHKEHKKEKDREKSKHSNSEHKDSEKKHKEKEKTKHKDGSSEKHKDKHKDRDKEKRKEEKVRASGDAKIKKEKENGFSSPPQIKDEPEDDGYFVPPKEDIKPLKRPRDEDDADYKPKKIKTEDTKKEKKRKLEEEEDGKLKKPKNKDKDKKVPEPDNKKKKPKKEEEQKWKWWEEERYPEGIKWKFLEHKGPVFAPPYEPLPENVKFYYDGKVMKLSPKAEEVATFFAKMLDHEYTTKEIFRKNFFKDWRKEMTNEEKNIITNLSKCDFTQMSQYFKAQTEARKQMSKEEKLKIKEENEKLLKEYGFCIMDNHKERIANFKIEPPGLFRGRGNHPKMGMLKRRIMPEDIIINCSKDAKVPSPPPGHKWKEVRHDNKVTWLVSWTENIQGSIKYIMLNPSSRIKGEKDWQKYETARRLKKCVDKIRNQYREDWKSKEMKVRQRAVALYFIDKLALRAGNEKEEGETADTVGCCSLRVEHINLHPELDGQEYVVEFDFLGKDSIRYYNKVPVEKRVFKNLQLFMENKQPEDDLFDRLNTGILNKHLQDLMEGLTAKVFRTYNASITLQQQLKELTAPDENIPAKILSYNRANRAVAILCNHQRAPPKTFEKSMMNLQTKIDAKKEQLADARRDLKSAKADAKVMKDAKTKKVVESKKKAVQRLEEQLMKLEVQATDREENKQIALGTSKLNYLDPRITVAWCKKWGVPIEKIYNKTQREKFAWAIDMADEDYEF
As to the kind of experiment: Inhibition of DNA topoisomerase 1-mediated supercoiled pBR322 DNA relaxation at 5 to 10 uM by agarose gel electrophoresis.

Experiment [13] concerns the target T1, DNA topoisomerase 1 (Homo sapiens). As to the kind of experiment: Inhibition of DNA topoisomerase 1-mediated supercoiled pBR322 DNA relaxation at 25 uM by agarose gel electrophoresis.
For experiment [14], the target named is T2, DNA ligase (Enterobacteria phage T4) (UniProt P00970).
T2 sequence (whole entry): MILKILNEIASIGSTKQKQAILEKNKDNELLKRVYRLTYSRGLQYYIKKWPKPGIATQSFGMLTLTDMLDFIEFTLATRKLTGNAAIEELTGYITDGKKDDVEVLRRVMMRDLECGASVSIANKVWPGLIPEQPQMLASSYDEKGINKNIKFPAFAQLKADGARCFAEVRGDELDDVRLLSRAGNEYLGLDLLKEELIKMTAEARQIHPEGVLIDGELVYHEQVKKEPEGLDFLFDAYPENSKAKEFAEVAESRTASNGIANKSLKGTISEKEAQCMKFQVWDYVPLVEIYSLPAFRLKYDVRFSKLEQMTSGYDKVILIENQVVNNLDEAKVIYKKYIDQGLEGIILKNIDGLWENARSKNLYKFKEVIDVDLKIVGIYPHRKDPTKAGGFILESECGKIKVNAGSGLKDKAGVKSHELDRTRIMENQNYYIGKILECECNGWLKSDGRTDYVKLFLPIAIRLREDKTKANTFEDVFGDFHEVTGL
As to the kind of experiment: Inhibition of T4 DNA ligase by DNA unwinding assay. As to conditions: Tequatrovirus T4. Put shortly: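 EcoRI-linearized pBR322 (0.1 µg) in 30 mM Tris-HCl pH 7.8, 10 mM MgCl2, 10 mM DTT and 0.5 mM ATP was equilibrated with compound 30 min at 20 °C. Excess T4 DNA ligase was then added for 30 min at 20 °C, and reactions were stopped at 55 °C. After phenol extraction, products were resolved on 1% agarose gels.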

In experiment [15] the target is T1, DNA topoisomerase 1 (Homo sapiens). As to the kind of experiment: Inhibition of DNA topoisomerase 1-mediated supercoiled pBR322 DNA relaxation at 5 uM by agarose gel electrophoresis.

Sequence of DNA topoisomerase 2-alpha (Homo sapiens) (P11388 whole entry): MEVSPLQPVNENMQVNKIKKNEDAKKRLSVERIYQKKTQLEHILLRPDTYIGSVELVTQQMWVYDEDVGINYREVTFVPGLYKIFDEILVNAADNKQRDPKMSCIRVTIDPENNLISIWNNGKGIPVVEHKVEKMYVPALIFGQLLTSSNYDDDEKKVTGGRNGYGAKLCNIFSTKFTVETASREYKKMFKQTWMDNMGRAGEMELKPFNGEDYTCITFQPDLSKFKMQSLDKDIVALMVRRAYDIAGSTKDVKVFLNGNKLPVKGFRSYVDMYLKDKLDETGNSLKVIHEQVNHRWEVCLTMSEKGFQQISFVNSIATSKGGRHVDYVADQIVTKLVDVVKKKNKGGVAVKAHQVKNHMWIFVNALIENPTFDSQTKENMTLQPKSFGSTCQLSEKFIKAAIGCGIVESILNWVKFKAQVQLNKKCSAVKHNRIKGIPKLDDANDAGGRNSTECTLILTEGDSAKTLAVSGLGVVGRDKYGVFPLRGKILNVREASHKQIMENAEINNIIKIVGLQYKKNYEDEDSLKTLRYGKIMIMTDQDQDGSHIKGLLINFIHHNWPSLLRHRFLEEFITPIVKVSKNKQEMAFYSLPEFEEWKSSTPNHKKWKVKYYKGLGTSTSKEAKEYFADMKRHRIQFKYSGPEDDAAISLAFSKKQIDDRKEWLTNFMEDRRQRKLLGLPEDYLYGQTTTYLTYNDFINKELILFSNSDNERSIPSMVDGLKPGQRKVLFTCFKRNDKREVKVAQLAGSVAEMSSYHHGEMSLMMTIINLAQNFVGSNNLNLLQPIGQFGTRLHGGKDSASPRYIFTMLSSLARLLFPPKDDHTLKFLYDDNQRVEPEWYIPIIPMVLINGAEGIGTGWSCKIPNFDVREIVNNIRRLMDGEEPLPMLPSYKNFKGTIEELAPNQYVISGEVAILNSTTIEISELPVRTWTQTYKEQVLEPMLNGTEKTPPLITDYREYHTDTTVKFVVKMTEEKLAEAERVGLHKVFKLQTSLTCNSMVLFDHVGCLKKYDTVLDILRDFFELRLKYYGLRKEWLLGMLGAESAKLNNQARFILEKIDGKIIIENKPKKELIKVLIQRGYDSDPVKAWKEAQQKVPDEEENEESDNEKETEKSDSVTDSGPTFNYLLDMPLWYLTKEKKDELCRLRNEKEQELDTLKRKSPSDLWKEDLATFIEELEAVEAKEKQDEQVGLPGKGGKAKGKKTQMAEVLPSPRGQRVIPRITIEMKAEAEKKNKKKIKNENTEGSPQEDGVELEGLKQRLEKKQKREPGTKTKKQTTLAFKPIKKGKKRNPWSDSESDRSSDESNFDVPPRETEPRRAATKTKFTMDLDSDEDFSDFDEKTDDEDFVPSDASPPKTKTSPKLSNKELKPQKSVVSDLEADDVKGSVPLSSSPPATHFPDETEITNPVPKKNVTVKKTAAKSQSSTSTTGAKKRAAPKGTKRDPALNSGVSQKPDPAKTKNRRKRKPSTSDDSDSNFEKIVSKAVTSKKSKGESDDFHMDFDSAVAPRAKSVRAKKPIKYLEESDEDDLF

In the case of `O=C1C2=C(C(=O)c3ncccc31)C1(CS2)NC(=O)N(c2ccc(Cl)cc2)C1=O` (racemic), the IC50 in [1] is 10 nM; in experiment [2] it was 2 nM; in [3] it was 10 nM; in experiment [4], 10 nM; in [5], 4 nM; in [6] it was 2 nM. Further, the IC50 in experiment [7] came to 4 nM; in experiment [8] it was 580 nM; in experiment [9], 590 nM; in experiment [10], 800 nM. In addition, the Activity result in experiment [11] was “Dose-dependent effect”.

On to `CCCc1ccc(N2C(=O)NC3(CSC4=C3C(=O)c3ncccc3C4=O)C2=O)cc1` (racemic), for which the IC50 in experiment [1] amounted to 1 nM; in experiment [2], 1 nM; in [3], 1 nM; in experiment [4], 2 nM; in experiment [5] it was 2 nM; in experiment [6], 5 nM. Further, the IC50 in experiment [7] stood at 1 nM; in experiment [8], 300 nM; in experiment [9], 450 nM; in experiment [10], 850 nM. The result in experiment [12] was inactive. Further, the Activity result in [11] is “Dose-dependent effect”.

Consider `CN(C)c1ccc(N2C(=O)NC3(CSC4=C3C(=O)c3ncccc3C4=O)C2=O)cc1` (racemic), for which the IC50 worked out at 15 nM in [1]; 20 nM in experiment [2]; 1 nM in [3]; 1 nM in experiment [4]; 10 nM in [5]; 10 nM in experiment [6]. Moreover, the IC50 in experiment [7] was 90 nM; in [8], 950 nM; in experiment [9], 800 nM; in [10], 1000 nM. The Activity entry in experiment [11] was “Dose-dependent effect”.

For `COc1cccc2c1C(=O)c1c(O)c3c(c(O)c1C2=O)C[C@@](O)(C(=O)CO)C[C@@H]3O[C@H]1C[C@H](N)[C@H](O)[C@H](C)O1` [DOXORUBICIN], the IC50 is 3 nM in [1]; 2 nM in [2]; 20 nM in [3]; 200 nM in experiment [8]; 160 nM in [9]; 300 nM in experiment [10]. In addition, the result in experiment [13], in [14] and in [15] was Active.
